Results on one compound are retold here after ChEMBL document CHEMBL1155309, “Synthesis of 3,6-disubstituted 7H-1,2,4-triazolo[3,4-b]-1,3,4-thiadiazines as novel analgesic/anti-inflammatory compounds” (Eur J Med Chem, 2009).

In series [1] the test system is Mus musculus. Kind of series: Antiinflammatory activity in BALB/c mouse assessed as inhibition of carrageenan-induced paw edema at 50 mg/kg, po after 90 mins. Particulars: 1.5 h. In kind it is functional. In outline:
(§1)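 Oral dosing in 0.5% CMC/water suspension, vehicle for controls. 1 h later, carrageenan (0.5 mg/25 µl saline) injected subplantar into right hind paw, 25 µl saline into left. Right–left footpad thickness measured by dial callipers every 90 min for 6 h. % inhibition = [(n − n′)/n]×100 versus control. Groups of 3 (100 mg/kg screen) or 4–5 mice.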

The test system of series [2] is Mus musculus. The series can be described thus: Analgesic activity in BALB/c mouse assessed as decrease in acetic acid-induced writhing at 200 mg/kg, po administered 1 hr prior to acetic acid challenge by Koster's test. In kind it is functional. In outline: (§2)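 Test samples suspended in distilled water/0.5% CMC given orally; vehicle to controls. 1 h later, 3% (w/v) acetic acid i.p. (0.1 ml/10 g). Starting 5 min after injection, writhings counted for 10 min. Result expressed as % change from writhing controls. Groups of 4 mice (preliminary 100 mg/kg) or 4–5 mice (50/200 mg/kg). Two-tailed Student's t test.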

Series [3] concerns Mus musculus. Kind of series: Antiinflammatory activity in BALB/c mouse assessed as inhibition of carrageenan-induced paw edema at 200 mg/kg, po after 270 mins. In kind it is functional. Particulars: 4.5 h. The method in brief:
as §1

Series [4] concerns Mus musculus. The series can be described thus: Analgesic activity in BALB/c mouse assessed as decrease in acetic acid-induced writhing at 50 mg/kg, po administered 1 hr prior to acetic acid challenge by Koster's test. In kind it is functional. In outline:
as §2

In series [5] the test system is Mus musculus. Kind of series: Acute toxicity in BALB/c mouse assessed as diarrhea and depression at 50 to 200 mg/kg, po after 72 hrs. In kind it is organism-based. The arrangement: dose 50-200 mg/kg, route oral. Particulars: in vivo.
In series [6] the test system is Mus musculus. Kind of series: Antioxidant activity in BALB/c mouse assessed as TBARS level per gram of wet weight of tissue at 200 mg/kg, po. In kind it is functional. Set-up: unit: nmol/g. The method in brief: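 Mice dosed orally at 200 mg/kg were killed under ether 8 h after the writhing test and stomachs removed. Tissue extract supernatant obtained by centrifugation (1000×g 10 min, then 2000×g 30 min, 4 °C). Heated with TBA in boiling water for 60 min, TCA added, absorbance read at 532 nm against blank tissue. Calibrated with 1,1,3,3-tetraethoxypropane; reported as nmol TBARS/g wet tissue.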

Series [7] deals with Mus musculus. Kind of series: Analgesic activity in BALB/c mouse assessed as decrease in acetic acid-induced writhing at 100 mg/kg, po administered 1 hr prior to acetic acid challenge by Koster's test. In kind it is functional. The method in brief: as §2
Series [8] relates to Mus musculus. The series can be described thus: Antiinflammatory activity in BALB/c mouse assessed as inhibition of carrageenan-induced paw edema at 50 mg/kg, po after 360 mins. In kind it is functional. Particulars: 6 h. The method in brief:
as §1

Series [9] concerns Mus musculus. Kind of series: Antiinflammatory activity in BALB/c mouse assessed as inhibition of carrageenan-induced paw edema at 100 mg/kg, po after 180 mins. In kind it is functional. As to conditions: 3 h. In outline:
as §1

In series [10] the test system is Mus musculus. Kind of series: Antiinflammatory activity in BALB/c mouse assessed as inhibition of carrageenan-induced paw edema at 200 mg/kg, po after 360 mins. Particulars: 6 h. In kind it is functional. The method in brief: as §1

Consider `COc1cc(Cc2n[nH]c(=S)n2N)cc(OC)c1OC`, for which the inhibition in vivo at 50 mg/kg was 32.3% in the series on Mus musculus [1], 21.6% with Mus musculus [4] and 24.9% with Mus musculus [8]. For the same compound, the values for the inhibition in vivo at 200 mg/kg in the series with Mus musculus [2], in the series on Mus musculus [3] and in the series on Mus musculus [10] were 61%, 49.2% and 21.2%, respectively. Moreover, the figures for the Activity entry with Mus musculus [5] and in the series with Mus musculus [6] were “Non-toxic” and 96.2 nmol, respectively. Further, the inhibition in vivo at 100 mg/kg with Mus musculus [7] was 85.8%; in the series on Mus musculus [9], 30%.
